Test results: ChEMBL document CHEMBL1147738, “Potent and selective mitogen-activated protein kinase kinase (MEK) 1,2 inhibitors. 1. 4-(4-bromo-2-fluorophenylamino)-1- methylpyridin-2(1H)-ones” (J Med Chem, 2006)
Converted amounts (≈) assume the structure as drawn.

Experiments:
[1] = test system: Malme-3M; experiment: Inhibition of cellular viability of Malme-3M cells; format: functional, Homo sapiens
[2] = test system: Malme-3M; experiment: Inhibition of basal ERK phosphorylation in Malme-3M cells; format: functional, Homo sapiens
[3] = test system: Rattus norvegicus; experiment: AUC in rat at 10 mg/kg, po; format: ADME, organism-based, Sprague-Dawley, Plasma; parameters: dose 10 mg/kg, route oral; settings: in vivo
Method in brief: (§1)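 Male Sprague Dawley rats (6-10 weeks) were given 10 mg/kg by oral gavage (2 mg/mL in 1% CMC/0.5% Tween 80, 5 mL/kg). Tail-vein EDTA blood was drawn at 15 and 30 min and 1, 2, 4, 8, 12, 24, 48, 72 h. Plasma was quantified by LC/MS/MS after methanol precipitation. Parameters came from non-compartmental analysis.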

[4] = Volume of distribution in rat; format: ADME, organism-based; settings: Sprague-Dawley, in vivo, read-out: Vdss
Method in brief: (§2)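 Male Sprague Dawley rats (6-10 weeks) received IV 1 mg/kg (10% DMSO/90% saline) and PO 10 mg/kg (1% CMC/0.5% Tween 80). Serial tail-vein plasma was taken up to 24 h (IV) or 72 h (PO) and analysed by LC/MS/MS (9 ng/mL to 20 µg/mL). Parameters were calculated non-compartmentally.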

[5] = test system: HT-29; experiment: Inhibition of ERK phosphorylation in HT29 tumor bearing Ncr-nu/nu mice after 12 hrs at 10 mg/kg, po; format: functional; settings: Mus musculus, HT-29, 12 h
[6] = Half life in rat at 1 mg/kg, iv; format: ADME, organism-based; parameters: dose 1 mg/kg, route intravenous; settings: Sprague-Dawley, in vivo
Method in brief: (§3)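 Male Sprague Dawley rats (6-10 weeks), fed ad lib, dosed IV at 1 mg/kg (1 mg/mL in 10% DMSO/90% normal saline, 1 mL/kg). Tail-vein EDTA blood sampled 1, 5, 15, 30 min and 1, 2, 4, 8, 12, 24 h. Plasma analysed by LC/MS/MS after methanol protein precipitation, range 9 ng/mL to 20 µg/mL. Parameters derived by non-compartmental analysis.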

[7] = test system: Rattus norvegicus; experiment: AUC in rat at 1 mg/kg, iv; format: ADME, organism-based, Sprague-Dawley, Plasma; parameters: dose 1 mg/kg, route intravenous; settings: in vivo; method in brief: as §3
[8] = Half life in rat at 10 mg/kg, po; format: ADME, organism-based; parameters: dose 10 mg/kg, route oral; settings: Sprague-Dawley, in vivo; method in brief: as §1
[9] = test system: HT-29; experiment: Inhibition of ERK phosphorylation in HT29 tumor bearing NCr-nu/nu mice after 4 hrs at 10 mg/kg, po; format: functional; settings: Mus musculus, HT-29, 4 h
[10] = Oral bioavailability in rat; format: ADME, organism-based; settings: Sprague-Dawley, in vivo; method in brief: as §2
[11] = Clearance in presence of human hepatocytes; format: ADME, cell-based, Liver, Hepatocyte
Method in brief: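 Human hepatocytes (fresh or cryopreserved) diluted to 2 x 10⁶ viable cells/mL in supplemented Krebs-Henseleit buffer pH 7.3, mixed 1:1 with 2 µM compound working solution. Incubated at 37 °C, 5% CO₂, duplicates, one plate per timepoint. Quenched with labetalol internal standard and centrifuged; compound remaining measured by LC-MS/MS (ESI+, MRM).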

[12] = Clearance in rat; format: ADME, organism-based; settings: Sprague-Dawley, in vivo; method in brief: as §2
[13] = Aqueous solubility at pH 6.5; format: physicochemical
Method in brief: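 Thermodynamic shake-flask method: crystalline solid (0.5 mg, crystallinity confirmed by polarizing microscopy) in 0.5 mL 10 mM potassium phosphate, pH 6.5, swirled 24 h at room temperature. Filtered aliquots were quantified by HPLC-PDA against a calibration curve.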

SMILES	Activity [1] [nM]	Activity [2] [nM]	further results
Cn1cc(C(=O)NOCCO)c(Nc2ccc(Br)cc2F)c(Cl)c1=O	175	26	–
Cn1cc(C(=O)NOCC2CC2)c(Nc2ccc(Br)cc2F)cc1=O	165	26	–
Cc1c(Nc2ccc(Br)cc2F)c(C(=O)NOCC2CC2)cn(C)c1=O	46	7.5	–
COc1ncc(C(=O)NOCCO)c(Nc2ccc(Br)cc2F)c1Cl	>5000	>10000	–
CONC(=O)c1cn(C)c(=O)c(F)c1Nc1ccc(Br)cc1F	145	22	–
Cn1cc(C(N)=O)c(Nc2ccc(Br)cc2F)c(F)c1=O	48	7.1	AUC [3]: 23000 ng·h/mL; Vd [4]: 0.8 L/kg; inhibition in vivo at 10 mg/kg [5]: 50%; half-life [6]: 1.8 h; AUC [7]: 2500 ng·h/mL; half-life [8]: 11 h; inhibition in vivo at 10 mg/kg [9]: > 80%; bioavailability [10]: 100%; CLhep predicted [11]: 9 mL/min/kg; clearance [12]: 5.7 mL/min/kg; solubility [13]: 26 µg/mL (≈ 72.6 µM)
Cn1cc(C(=O)NOCC2CC2)c(Nc2ccc(Br)cc2F)c(F)c1=O	22	3.4	–
O=C(NOCCO)c1cnc(Cl)c(Cl)c1Nc1ccc(Br)cc1F	>5000	>10000	–
